Sampled rows, rich in hits. Any-hit rate of the full collection: about 4.6%.
GPR7 antag: GPR7 receptor antagonists, primary screen, cell-based, fluorescence, single concentration. Neuropeptides B/W receptor type 1 (Homo sapiens), P48145. inhibition, % at 4.4 µM. 290,000 compounds, 1.1% hits. GPR7-expressing cells, fluorescence antagonist assay; in the data active = inhibition above about 16%, passing the limit was not always enough;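 note: cells stimulated with the agonist NPW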
Target sequence (P48145 whole entry, looked up): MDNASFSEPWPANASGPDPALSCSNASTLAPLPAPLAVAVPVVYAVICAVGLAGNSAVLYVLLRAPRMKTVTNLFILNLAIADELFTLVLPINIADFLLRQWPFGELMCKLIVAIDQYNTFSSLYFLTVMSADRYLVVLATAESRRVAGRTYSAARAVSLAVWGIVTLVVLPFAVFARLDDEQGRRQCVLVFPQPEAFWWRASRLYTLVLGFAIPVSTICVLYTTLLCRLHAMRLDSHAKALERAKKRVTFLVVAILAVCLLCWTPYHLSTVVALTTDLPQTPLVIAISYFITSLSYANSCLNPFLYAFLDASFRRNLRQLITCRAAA
OX1R antag-1: antagonists of human orexin 1 receptor (OX1R); Orexin/Hypocretin receptor type 1 (Homo sapiens), O43613; 330,000 compounds, 1.8% hits; OX1R-expressing cells, FRET antagonist read-out; inhibition, % at 6.6 µM; in the data active = inhibition mostly above about 38%, no sharp cut-off; inactive = mostly below about 40%
Target sequence (O43613 whole entry, looked up): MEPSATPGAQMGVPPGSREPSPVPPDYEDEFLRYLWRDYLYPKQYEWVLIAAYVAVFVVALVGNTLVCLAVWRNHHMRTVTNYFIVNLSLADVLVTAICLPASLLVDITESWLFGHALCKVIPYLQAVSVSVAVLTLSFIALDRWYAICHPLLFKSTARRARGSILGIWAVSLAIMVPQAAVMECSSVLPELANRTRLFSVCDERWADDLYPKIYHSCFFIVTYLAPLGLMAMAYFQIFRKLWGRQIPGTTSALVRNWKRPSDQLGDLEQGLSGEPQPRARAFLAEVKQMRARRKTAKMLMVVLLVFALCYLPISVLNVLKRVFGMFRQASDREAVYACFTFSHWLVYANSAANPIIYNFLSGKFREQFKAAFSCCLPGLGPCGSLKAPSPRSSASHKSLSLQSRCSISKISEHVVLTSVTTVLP
TAAR1 antagonist: human TAAR1 antagonists, primary screen, Fluo-8 calcium fluorescence, CHO RD-HGA16 cells; 360,000 compounds, 1.5% hits; Trace amine-associated receptor 1 (Homo sapiens), Q96RJ0; antagonist; inhibition, % at 3 µM;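 active = inhibition above a per-plate cutoff, the mean inhibition of test compounds on that plate plus 3 SD, cut at about 49% in these data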
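test system = CHO RD-HGA16 cells bearing hTAAR1 | replication = singlicate | controls = DMSO-only wells and EC80 β-PEA-stimulated wells | reagent = EC80 β-phenethylamine stimulus | read-out basis = percent inhibition of PEA-evoked calcium signal, max/basal emission ratio | schedule = seeding 17-24 h prior, 75-min 37 °C, 30-min RT dye loading | signal = kinetic Fluo-8 calcium fluorescence measurement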
OX1R antag-2: OX1R (HCRTR1) antagonists, primary screen, fluorescence, CHO/OX1R cells, Fluo-8 calcium, orexin A; 330,000 compounds, 0.43% hits; inhibition, % at 5 µM; Fluo-8 calcium fluorescence;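 active = inhibition above its plate's threshold, mean inhibition of all tested compounds on the plate plus 3 SD, cut at about 37% in these data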
CHO parental Ca: ATP-evoked calcium signal inhibitors, parental CHO, primary screen, counter-screen for OX1R antagonist project, cell-based, fluorescence, Fluo-8 calcium dye. parental CHO-K1, ATP-induced calcium, Fluo-8 fluorescence. inhibition, % at 5.6 µM. 330,000 compounds, 0.63% hits;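 active = inhibition above that plate's mean sample inhibition plus 3 SD, cut at about 26% in these data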
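Test system: parental CHO cells; detection: calcium-sensitive Fluo-8 fluorescence; evaluation: percent inhibition of calcium signal; also added: ATP as calcium-mobilizing challenge; repeats: one well per compound; control set: ATP-challenged DMSO wells low, unchallenged DMSO wells high; compound: single nominal dose of 5.6 µM per compound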
TAAR1 ag: human TAAR1 agonists, primary screen, Fluo-8 calcium fluorescence, CHO RD-HGA16 cells | vehicle wells 0%, saturating PEA agonist 100% | activation, % at 3 µM | Trace amine-associated receptor 1 (Homo sapiens), Q96RJ0 | 360,000 compounds, 0.99% hits;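 active = activation above the mean activation of all test compounds in the run plus 3 SD, cut at about 38% in these data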
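System: CHO RD-HGA16 cells carrying human TAAR1 plus Gα16; Incubation: 17-24 h seeding, 75 min 37 °C dye, 30 min RT; Measured by: Fluo-8 fluorescence, 5 s baseline then 140 s kinetic read; Control set: DMSO and PEA EC100; Replication: single well for each compound.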
Large screens that a line does not name were inactive; ! = not confirmed by another sample.

O=C(NNC(=O)c1cnccn1)c1cccc([N+](=O)[O-])c1	OX1R antag-1 44
CN(C)NC1=CC(=[N+]2CCCC2)CC(C)(C)C1	none
O=C(NCCc1nc2ccccc2[nH]1)/C(=C/c1ccc2c(c1)OCO2)NC(=O)c1ccc(Cl)cc1Cl	none
COc1ccc(N2C(=O)CN(Cc3cc(OC)c(OC)c(OC)c3)C2=S)cc1	OX1R antag-1 47
O=C(COC(=O)c1cc(=O)c2ccccc2o1)Nc1ccc2ccccc2c1	TAAR1 ag 40
COc1ccccc1N(C)S(=O)(=O)c1ccc(C(=O)N(C)Cc2cccc(OC)c2OC)cc1	none (no result: GPR7 antag, OX1R antag-1, OX1R antag-2, CHO parental Ca)
O=C(NCCc1ccccc1)c1nc(CS(=O)(=O)c2ccc(Cl)cc2)no1	none
CCN(CC)S(=O)(=O)c1ccc(OC(C)C)c(NC(=O)c2c3c(nc4ccccc24)CCN(Cc2ccccc2)C3)c1	TAAR1 antagonist 55
NC(=O)c1nsc(C(=O)N(c2ccccc2)C(C(=O)NC2CCCC2)c2ccc3ncccc3c2)c1N (stereo not drawn)	TAAR1 antagonist 51
CCOC(=O)c1c(NC(=O)CN2CCN(C(=O)c3ccco3)CC2)sc2c1CCCC2	OX1R antag-2 70, CHO parental Ca 60
Cc1cc(C)n2nc(SCC(=O)N3CC(C)CC(C)C3)nc2n1 (stereo not drawn)	none (no result: GPR7 antag)
O=C(Nc1ccc(Cl)c(C(F)(F)F)c1)[C@@H]1CC=C[C@@H]2CCN(C3CCCCC3)C(=O)[C@@H]21	none (no result: GPR7 antag)
CCN1CCN(c2cc(N3CCN(C(=O)c4ccco4)CC3)c3c4c(onc24)-c2ccccc2C3=O)CC1	OX1R antag-1 69 (no result: TAAR1 antagonist, TAAR1 ag)
COc1cc(C(=O)NC(C)c2cccc3ccccc23)cc(OC)c1OC (stereo not drawn)	none
Cc1ccc(C)c(NC(=O)c2cc(C)nc3ccccc23)c1	CHO parental Ca 67.4
CCn1c(-c2ccccc2)c[nH]c1=S	none
COc1ccc(C2SCCN2S(=O)(=O)c2ccc(F)cc2)cc1OC (stereo not drawn)	OX1R antag-1 37.2
O=C(/C=C/c1ccco1)OCc1nnc(-c2ccc(Cl)cc2)o1	none
O=C(COC(=O)c1c2c(nc3ccccc13)/C(=C/c1cccc([N+](=O)[O-])c1)CCC2)NC1CCS(=O)(=O)C1 (stereo not drawn)	TAAR1 antagonist 51
C[n+]1cc(C(=O)N2CCCCC2)ccc1/C=C/c1c[nH]c2ccccc12	OX1R antag-1 69.3
COc1ccc(-c2ccc3nnc(SCC(=O)N4CCCC4)n3n2)cc1	OX1R antag-1 55 (no result: GPR7 antag)
COc1cccc(NC(=O)C2CCCN(S(=O)(=O)c3cccc4cccnc34)C2)c1 (stereo not drawn)	OX1R antag-1 55.1
COc1ccc(CNC(=O)c2c(C)oc3c2C(=O)c2ccccc2C3=O)cc1	none
O=C(CSc1nnc2ccc(-c3ccncc3)nn12)c1cccs1	OX1R antag-1 44
NC(=O)CN1CCN(Cc2ccc3c(c2)OCO3)CC1	none
O=C(c1ccccc1)c1ccc2nc(-c3ccc(NC(=O)c4ccccc4Br)cc3)[nH]c2c1	TAAR1 antagonist 68
NC(=O)CN1C(=O)C(O)(CC(=O)c2ccccc2O)c2ccccc21 (stereo not drawn)	OX1R antag-1 56
CC(=O)c1ccc(NC(=O)c2ccc(C)c(S(=O)(=O)N3CCOCC3)c2)cc1	none
COc1ccc(OC)c(NC(=O)C(C)SCc2nc3sc(C)c(C)c3c(=O)[nH]2)c1 (stereo not drawn)	OX1R antag-1 53.7 (no result: GPR7 antag)
CC(C1CC2CCC1C2)N1CC(O)=C(c2nc3ccccc3[nH]2)C1=N (stereo not drawn)	GPR7 antag 21
CC(NC(=O)CN(C)CC(=O)Nc1ccc(Cl)cc1)c1ccc(F)cc1 (stereo not drawn)	none (no result: GPR7 antag)
Cc1cc(OCC(=O)N(C)C2CCCCC2)ccc1Cl	none
Cc1cc(C(=O)NNC(=O)c2cccc([N+](=O)[O-])c2)n[nH]1	OX1R antag-1 28 (no result: GPR7 antag)
C#CCOCCOCCOCCNc1nc(N2CCOCC2)nc(N2CCN(C(=O)CCCCCCCCCCNC(=O)[C@@H]([C@H](C)CC)n3cc(CCCCCN)nn3)CC2)n1	none (no result: GPR7 antag)
COc1ccc(-c2cn3cc(C)ccc3n2)cc1Br	none
CCOc1ccccc1N(C(=O)c1snc(C(N)=O)c1N)C(C(=O)NC1CCCC1)c1ccco1 (stereo not drawn)	GPR7 antag 21
CN(C)S(=O)(=O)c1ccc(C(=O)NC(=O)CSc2nncs2)cc1	none (no result: GPR7 antag)
Cc1ccc(CNC(=O)c2oc3ccc(S(=O)(=O)N4CCC5(CC4)OCCO5)cc3c2C)cc1	TAAR1 antagonist 57
CCn1nc(C(=O)N2CCN(Cc3nc4ccccc4s3)CC2)c2ccccc2c1=O	TAAR1 antagonist 57 (no result: GPR7 antag)
CCC/C(C(=O)NCCO)=C1/c2ccccc2C(=O)N1c1ccccc1	none (no result: GPR7 antag)
C/C(=N\Nc1nc(C)cc(-c2ccccc2)n1)c1cccc(N)c1	none
COC(=O)c1cn(NC(=O)Cc2cccc(OC)c2)c(=O)c2ccccc12	OX1R antag-1 72.3
COc1ccc(S(=O)(=O)n2nc(-c3ccc(Cl)cc3)cc2N)cc1OC	GPR7 antag 18
Cc1ccc(-c2csc(/C(C#N)=C(\O)CCl)n2)cc1	none (no result: OX1R antag-1, OX1R antag-2, CHO parental Ca)
O=[N+]([O-])c1cccc(-c2ccc(/C=N/n3c(-c4ccccc4)n[nH]c3=S)o2)c1	none
CCOc1ccc2oc(C(=O)Nc3ccc4c(c3)OCO4)c(C)c2c1	none
CC(SCc1ccccc1)C(=O)N/N=C/c1ccc(OCC(=O)NCc2ccco2)cc1 (stereo not drawn)	OX1R antag-1 56
COc1cccc(Nc2nc(C(N)Cc3ccccc3)cs2)n1 (stereo not drawn)	TAAR1 ag 51.5 (no result: GPR7 antag, OX1R antag-1, OX1R antag-2, CHO parental Ca)
CC1(C)CC(=O)C2=C(C1)N=C1c3ccccc3C(=O)C1C2c1ccc(Cl)cc1 (stereo not drawn)	OX1R antag-1 96
CC(=O)CSc1nnc(CN2C(=O)CSc3ccc(C(F)(F)F)cc32)n1C	none
Cc1sc2nc(CSC(C)C(=O)N(C)CC(=O)Nc3ccccc3C(F)(F)F)[nH]c(=O)c2c1C (stereo not drawn)	OX1R antag-1 70.8 (no result: GPR7 antag)
COc1ccc(/C=C2\SC(=O)N(CCNC(=O)Cc3coc4cc(C)ccc34)C2=O)cc1OC	OX1R antag-1 54.0
CCCn1c2c(c(O)c(C(=O)Nc3nc4ccccc4s3)c1=O)CCCC2	none
O=c1[nH]c(CN2CCCCC2)ccc1O	none (no result: GPR7 antag, OX1R antag-1, OX1R antag-2, CHO parental Ca)
Cc1ccc(CNC(=O)CN(C)S(=O)(=O)c2cccc3nsnc23)cc1	OX1R antag-1 71.3
COc1cc(C(=O)Nc2ccc([N+](=O)[O-])cn2)cc(OC)c1OC	none

Source: PubChem (The Scripps Research Institute Molecular Screening Center)
